ChEMBL document CHEMBL1126849, “Synthesis of A-ring fluorinated derivatives of (17 alpha,20E/Z)-[125I]iodovinylestradiols: effect on receptor binding and receptor-mediated target tissue uptake” (J Med Chem, 1993)

Legend:
Rattus norvegicus [1] = experiment: Biodistribution in uterus / blood of immature female rat after 1 hr administration of 3 micro Ci (111 kBq) in the absence of 60 microg estradiol; assay type: ADME, organism-based; details: in vivo
Procedure, shortened: (§1)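 Same in vivo procedure: immature female Long Evans rats (21–24 days), three to five per group, 3 μCi (111 kBq) tracer i.v. via tail vein in 9% ethanol/saline/1% Tween-80, ± 60 μg estradiol co-injected at 1 h. Uterus %ID/g (gamma counting) divided by blood, or by nontarget organ (muscle, spleen, lungs), %ID/g to give ratios.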

Rattus norvegicus [2] = experiment: Biodistribution in fat of immature female rat after 12 hour administration of 3 micro Ci (111 kBq) in the absence of 60 microg estradiol; assay type: ADME, organism-based, Adipose tissue; details: in vivo
Procedure, shortened: (§2)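 Immature female Long Evans rats (21–24 days, 45–70 g), unanesthetized in retention cages, given 3 µCi (111 kBq) 125I-labeled steroid i.v. via lateral tail vein. Vehicle was ethanol diluted in saline containing 1% Tween-80, giving 9% ethanol final. The blocking group received 60 µg unlabeled estradiol co-injected. Rats were killed under ether by axillary bleeding, and tissues were KCl-washed and gamma-counted. Data are %ID/g, mean ± SE, n=3–5.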

Rattus norvegicus [3] = experiment: Biodistribution in blood of immature female rat after 3 hour administration of 3 micro Ci (111 kBq) in the absence of 60 microg estradiol; assay type: ADME, organism-based; details: in vivo; procedure, shortened: as §2
Rattus norvegicus [4] = experiment: Biodistribution in uterus / blood of immature female rat after 1 hr administration of 3 micro Ci (111 kBq) in the presence of (+E2); assay type: ADME, organism-based; details: in vivo; procedure, shortened: as §1
Rattus norvegicus [5] = experiment: Biodistribution in thyroid of immature female rat after 5 hour administration of 3 micro Ci (111 kBq) in the absence of 60 microg estradiol; assay type: ADME, organism-based, Thyroid gland; details: in vivo
Procedure, shortened: (§3)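 Immature female Long Evans rats (21–24 days, 45–70 g), three to five per group, given 125I-labeled steroid (3 μCi, 111 kBq) by lateral tail vein without anesthesia. Vehicle: ethanol diluted in saline with 1% Tween-80, final ethanol 9%, 0.22 μm filtered. +E2 groups received 60 μg unlabeled estradiol co-injected. Killed under ether at set times; tissues KCl-washed, blotted, weighed, gamma counted; %ID/g, mean with SE.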

Rattus norvegicus [6] = experiment: Biodistribution in muscle of immature female rat after 1 hr administration of 3 micro Ci (111 kBq) in the absence of 60 microg estradiol; assay type: ADME, organism-based, Muscle tissue; details: in vivo; procedure, shortened: as §3
Rattus norvegicus [7] = experiment: Biodistribution in fat of immature female rat after 3 hour administration of 3 micro Ci (111 kBq) in the absence of 60 microg estradiol; assay type: ADME, organism-based, Adipose tissue; details: in vivo; procedure, shortened: as §2
Rattus norvegicus [8] = experiment: Biodistribution in blood of immature female rat after 5 hour administration of 3 micro Ci (111 kBq) in the absence of 60 microg estradiol; assay type: ADME, organism-based; details: in vivo; procedure, shortened: as §2
[9] = biological target: Estrogen receptor (Mus musculus) (UniProt O08537+P19785); experiment: Relative binding affinity (RBA) against murine cytoplasmic estrogen receptor incubated at 0-4 degree Celsius for 18 hours; assay type: protein assay
Estrogen receptor (Mus musculus), sequence (O08537 whole entry, looked up): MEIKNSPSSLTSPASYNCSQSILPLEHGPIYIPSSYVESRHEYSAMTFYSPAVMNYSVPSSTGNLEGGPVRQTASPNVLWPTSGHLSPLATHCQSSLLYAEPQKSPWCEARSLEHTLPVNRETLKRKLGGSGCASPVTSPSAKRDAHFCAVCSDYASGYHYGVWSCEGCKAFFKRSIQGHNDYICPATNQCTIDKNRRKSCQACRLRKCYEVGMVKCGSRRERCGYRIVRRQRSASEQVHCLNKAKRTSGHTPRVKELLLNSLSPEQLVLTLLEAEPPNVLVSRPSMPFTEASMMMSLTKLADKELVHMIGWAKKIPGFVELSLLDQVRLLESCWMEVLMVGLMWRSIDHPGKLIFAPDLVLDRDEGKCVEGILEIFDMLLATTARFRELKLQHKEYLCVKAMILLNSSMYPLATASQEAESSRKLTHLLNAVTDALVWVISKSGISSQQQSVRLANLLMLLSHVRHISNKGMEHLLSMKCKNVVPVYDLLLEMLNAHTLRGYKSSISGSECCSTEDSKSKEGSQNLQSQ
Estrogen receptor (Mus musculus), sequence (P19785 whole entry, looked up): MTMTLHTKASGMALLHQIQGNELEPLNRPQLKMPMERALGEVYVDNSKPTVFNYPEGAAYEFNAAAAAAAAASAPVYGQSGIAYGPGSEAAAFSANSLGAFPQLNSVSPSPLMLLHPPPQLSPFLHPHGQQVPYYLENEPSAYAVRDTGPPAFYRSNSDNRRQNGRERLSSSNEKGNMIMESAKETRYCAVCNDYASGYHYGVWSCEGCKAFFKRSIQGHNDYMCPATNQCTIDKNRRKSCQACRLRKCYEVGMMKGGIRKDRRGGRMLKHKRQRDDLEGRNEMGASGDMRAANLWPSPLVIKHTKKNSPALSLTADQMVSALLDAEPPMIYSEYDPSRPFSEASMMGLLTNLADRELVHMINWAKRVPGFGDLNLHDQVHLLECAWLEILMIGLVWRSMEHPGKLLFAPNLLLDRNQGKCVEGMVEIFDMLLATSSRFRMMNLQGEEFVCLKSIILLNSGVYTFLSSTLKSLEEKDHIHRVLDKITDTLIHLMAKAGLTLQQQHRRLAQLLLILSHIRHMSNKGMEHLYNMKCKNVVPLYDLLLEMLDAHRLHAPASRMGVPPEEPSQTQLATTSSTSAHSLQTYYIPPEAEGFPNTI
Procedure, shortened: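 Competitive binding on murine uterine cytoplasmic extract with 20 nM [3H]estradiol and competitor steroids at 2 nM–20 μM, incubated 18 h at 0–4 °C. RBA = 100 × ratio of […] concentration giving 50% competition for specific binding. Mean of three experiments with SD.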

Rattus norvegicus [10] = experiment: Biodistribution in uterus of immature female rat after 3 hour administration of 3 micro Ci (111 kBq) in the absence of 60 microg estradiol; assay type: ADME, organism-based; details: in vivo
Procedure, shortened: (§4)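 Immature female Long Evans rats (21–24 days, 45–70 g), 3–5 per group, unanesthetized in retention cages, given 3 μCi (111 kBq) 125I-labeled steroid by lateral tail vein. Vehicle: ethanol diluted with saline containing 1% Tween-80, final ethanol 9%. +E2 group co-injected 60 μg unlabeled estradiol (1 h only). Killed under ether; tissues KCl-washed, weighed, gamma-counted. Output: %ID/g (mean, SE) and uterus to blood or nontarget (muscle, spleen, lungs) ratios.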

Rattus norvegicus [11] = experiment: Biodistribution in uterus / spleen, muscle, lungs of immature female rat after 1 hr administration of 3 micro Ci (111 kBq) in the absence of 60 microg estradiol; assay type: ADME, organism-based; details: in vivo; procedure, shortened: as §1
Rattus norvegicus [12] = experiment: Biodistribution in uterus of immature female rat after 1 hr administration of 3 micro Ci (111 kBq) in the absence of 60 microg estradiol; assay type: ADME, organism-based; details: in vivo; procedure, shortened: as §4
Rattus norvegicus [13] = experiment: Biodistribution in spleen of immature female rat after 1 hr administration of 3 micro Ci (111 kBq) in the absence of 60 microg estradiol; assay type: ADME, organism-based; details: in vivo; procedure, shortened: as §3
Rattus norvegicus [14] = experiment: Biodistribution in spleen of immature female rat after 1 hr administration of 3 micro Ci (111 kBq) in the presence of (+E2); assay type: ADME, organism-based; details: in vivo; procedure, shortened: as §3
Rattus norvegicus [15] = experiment: Biodistribution in uterus of immature female rat after 12 hour administration of 3 micro Ci (111 kBq) in the absence of 60 microg estradiol; assay type: ADME, organism-based; details: in vivo; procedure, shortened: as §4
Rattus norvegicus [16] = experiment: Biodistribution in uterus / blood of immature female rat after 3 hour administration of 3 micro Ci (111 kBq) in the absence of 60 microg estradiol; assay type: ADME, organism-based; details: in vivo; procedure, shortened: as §1
Rattus norvegicus [17] = experiment: Biodistribution in kidney of immature female rat after 5 hour administration of 3 micro Ci (111 kBq) in the absence of 60 microg estradiol; assay type: ADME, organism-based; details: in vivo; procedure, shortened: as §2
Rattus norvegicus [18] = experiment: Biodistribution in spleen of immature female rat after 5 hour administration of 3 micro Ci (111 kBq) in the absence of 60 microg estradiol; assay type: ADME, organism-based; details: in vivo; procedure, shortened: as §3
Rattus norvegicus [19] = experiment: Biodistribution in uterus / blood of immature female rat after 5 hour administration of 3 micro Ci (111 kBq) in the absence of 60 microg estradiol; assay type: ADME, organism-based; details: in vivo; procedure, shortened: as §1
Rattus norvegicus [20] = experiment: Biodistribution in liver of immature female rat after 3 hour administration of 3 micro Ci (111 kBq) in the absence of 60 microg estradiol; assay type: ADME, organism-based; details: in vivo; procedure, shortened: as §2
Rattus norvegicus [21] = experiment: Biodistribution in uterus of immature female rat after 1 hr administration of 3 micro Ci (111 kBq) in the presence of (+E2); assay type: ADME, organism-based; details: in vivo; procedure, shortened: as §4
Rattus norvegicus [22] = experiment: Biodistribution in blood of immature female rat after 1 hr administration of 3 micro Ci (111 kBq) in the presence of (+E2); assay type: ADME, organism-based; details: in vivo; procedure, shortened: as §2
Rattus norvegicus [23] = experiment: Biodistribution in kidney of immature female rat after 3 hour administration of 3 micro Ci (111 kBq) in the absence of 60 microg estradiol; assay type: ADME, organism-based; details: in vivo; procedure, shortened: as §2
Rattus norvegicus [24] = experiment: Biodistribution in lungs of immature female rat after 1 hr administration of 3 micro Ci (111 kBq) in the presence of (+E2); assay type: ADME, organism-based, Lung; details: in vivo; procedure, shortened: as §2
Rattus norvegicus [25] = experiment: Biodistribution in liver of immature female rat after 12 hour administration of 3 micro Ci (111 kBq) in the absence of 60 microg estradiol; assay type: ADME, organism-based; details: in vivo; procedure, shortened: as §2
Rattus norvegicus [26] = experiment: Biodistribution in fat of immature female rat after 1 hr administration of 3 micro Ci (111 kBq) in the absence of 60 microg estradiol; assay type: ADME, organism-based, Adipose tissue; details: in vivo; procedure, shortened: as §2
Rattus norvegicus [27] = experiment: Biodistribution in uterus of immature female rat after 5 hour administration of 3 micro Ci (111 kBq) in the absence of 60 microg estradiol; assay type: ADME, organism-based; details: in vivo; procedure, shortened: as §4
Rattus norvegicus [28] = experiment: Biodistribution in uterus / blood of immature female rat after 12 hour administration of 3 micro Ci (111 kBq) in the absence of 60 microg estradiol; assay type: ADME, organism-based; details: in vivo; procedure, shortened: as §1
Rattus norvegicus [29] = experiment: Biodistribution in lungs of immature female rat after 5 hour administration of 3 micro Ci (111 kBq) in the absence of 60 microg estradiol; assay type: ADME, organism-based, Lung; details: in vivo; procedure, shortened: as §3
Rattus norvegicus [30] = experiment: Biodistribution in uterus / spleen, muscle, lungs of immature female rat after 12 hour administration of 3 micro Ci (111 kBq) in the absence of 60 microg estradiol; assay type: ADME, organism-based; details: in vivo; procedure, shortened: as §4

Structure (SMILES) | uterus-to-blood ratio of %ID/g (Rattus norvegicus [1]) [%] | ID/g (Rattus norvegicus [2]) [%] | ID/g (Rattus norvegicus [3]) [%] | uterus/blood %ID/g ratio (Rattus norvegicus [4]) [%] | ID/g (Rattus norvegicus [5]) [%] | ID/g (Rattus norvegicus [6]) [%] | ID/g (Rattus norvegicus [7]) [%] | ID/g (Rattus norvegicus [8]) [%] | RBA [9] | ID/g (Rattus norvegicus [10]) [%] | ID/g (Rattus norvegicus [12]) [%] | ID/g (Rattus norvegicus [13]) [%] | ID/g (Rattus norvegicus [14]) [%] | ID/g (Rattus norvegicus [15]) [%] | uterus to blood %ID/g ratio (unitless) (Rattus norvegicus [16]) [%] | ID/g (Rattus norvegicus [17]) [%] | ID/g (Rattus norvegicus [18]) [%] | uterus to blood ratio (Rattus norvegicus [19]) [%] | ID/g (Rattus norvegicus [20]) [%] | ID/g (Rattus norvegicus [21]) [%] | further results
C[C@@H]1Cc2c(ccc(O)c2F)[C@H]2CC[C@@]3(C)[C@@H](CC[C@@]3(O)/C=C/I)[C@H]12 | 12.53 | 1.67 | 0.32 | 2.68 | 114 | 0.75 | 4 | 0.39 | 36.4 | 5.29 | 4.71 | 0.68 | 1.29 | 3.02 | 17.28 | 0.89 | 0.8 | 16.4 | 3.44 | 1.14 | uterus-to-nontarget tissue uptake ratio (Rattus norvegicus [11]): 5.03%; ID/g (Rattus norvegicus [22]): 0.44%; ID/g (Rattus norvegicus [23]): 0.95%; ID/g (Rattus norvegicus [24]): 1.86%; ID/g (Rattus norvegicus [25]): 1.57%; ID/g (Rattus norvegicus [26]): 0.03%; ID/g (Rattus norvegicus [27]): 6.44%; Uterus-to-blood radioactivity ratio (dimensionless) (Rattus norvegicus [28]): 17.87%; ID/g (Rattus norvegicus [29]): 0.77%; uterus to nontarget tissue ratio (Rattus norvegicus [30]): 15.57%
C[C@@H]1Cc2cc(O)c(F)cc2[C@H]2CC[C@@]3(C)[C@@H](CC[C@@]3(O)/C=C\I)[C@H]12 | 8.3 | 0.84 | 0.32 | 1.2 | 424 | 0.53 | 1.54 | 0.33 | 28.6 | 4.03 | 3.76 | 1.12 | 0.56 | 3.84 | 14.81 | 0.54 | 0.51 | 11.08 | 1.81 | 0.39 | uterus-to-nontarget tissue uptake ratio (Rattus norvegicus [11]): 5.13%; ID/g (Rattus norvegicus [22]): 0.32%; ID/g (Rattus norvegicus [23]): 0.69%; ID/g (Rattus norvegicus [24]): 0.42%; ID/g (Rattus norvegicus [25]): 1.69%; ID/g (Rattus norvegicus [26]): 2.02%; ID/g (Rattus norvegicus [27]): 3.4%; Uterus-to-blood radioactivity ratio (dimensionless) (Rattus norvegicus [28]): 18.13%; ID/g (Rattus norvegicus [29]): 0.37%; uterus to nontarget tissue ratio (Rattus norvegicus [30]): 15.99%
C[C@@H]1Cc2c(ccc(O)c2F)[C@H]2CC[C@@]3(C)[C@@H](CC[C@@]3(O)/C=C\I)[C@H]12 | 8.35 | 0.89 | 0.39 | 1.16 | 380 | 0.45 | 1.42 | 0.36 | 36.8 | 4.11 | 3.55 | 1.16 | 0.69 | 3.45 | 10.6 | 0.67 | 0.57 | 10.01 | 1.18 | 0.5 | ID/g (Rattus norvegicus [11]): 5.41%; ID/g (Rattus norvegicus [22]): 0.45%; ID/g (Rattus norvegicus [23]): 0.85%; ID/g (Rattus norvegicus [24]): 0.67%; ID/g (Rattus norvegicus [25]): 0.8%; ID/g (Rattus norvegicus [26]): 1.3%; ID/g (Rattus norvegicus [27]): 4.39%; Uterus-to-blood radioactivity ratio (dimensionless) (Rattus norvegicus [28]): 16.64%; ID/g (Rattus norvegicus [29]): 0.48%; uterus to nontarget tissue ratio (Rattus norvegicus [30]): 17.02%
C[C@]12CC[C@@H]3c4cc(F)c(O)cc4CC[C@H]3[C@@H]1CC[C@@]2(O)/C=C\I | 7.34 | 0.19 | 0.42 | 1.2 | 149.9 | 0.57 | 2.21 | 0.3 | 53.7 | 5.44 | 4.41 | 0.55 | 1 | 2.51 | 12.98 | 0.3 | 0.2 | 12.09 | 1.76 | 0.68 | uterus-to-nontarget tissue uptake ratio (Rattus norvegicus [11]): 7.32%; ID/g (Rattus norvegicus [22]): 0.58%; ID/g (Rattus norvegicus [23]): 0.53%; ID/g (Rattus norvegicus [24]): 0.75%; ID/g (Rattus norvegicus [25]): 0.81%; ID/g (Rattus norvegicus [26]): 2.19%; ID/g (Rattus norvegicus [27]): 3.67%; Uterus-to-blood radioactivity ratio (dimensionless) (Rattus norvegicus [28]): 15.69%; ID/g (Rattus norvegicus [29]): 0.24%; uterus to nontarget tissue ratio (Rattus norvegicus [30]): 20.54%
